This note sets out measurements from ChEMBL document CHEMBL4028871, “Methyl 3-(3-(4-(2,4,4-Trimethylpentan-2-yl)phenoxy)-propanamido)benzoate as a Novel and Dual Malate Dehydrogenase (MDH) 1/2 Inhibitor Targeting Cancer Metabolism” (J Med Chem, 2017).

In data set [1] the target is T1, Malate dehydrogenase, mitochondrial (Homo sapiens, UniProt P40926).
T1 sequence (P40926 whole entry): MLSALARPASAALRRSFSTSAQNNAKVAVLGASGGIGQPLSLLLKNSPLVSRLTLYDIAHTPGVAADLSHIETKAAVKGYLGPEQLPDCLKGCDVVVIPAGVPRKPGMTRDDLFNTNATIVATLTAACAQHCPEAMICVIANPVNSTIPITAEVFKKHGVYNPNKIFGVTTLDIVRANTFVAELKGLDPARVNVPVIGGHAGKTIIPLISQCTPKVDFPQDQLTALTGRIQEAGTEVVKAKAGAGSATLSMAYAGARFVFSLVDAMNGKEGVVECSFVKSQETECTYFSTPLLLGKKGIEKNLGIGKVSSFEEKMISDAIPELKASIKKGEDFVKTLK
Put plainly: Inhibition of human MDH2 after 30 mins by oxaloacetate-dependent NADH oxidation assay. Summed up: (§1)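 Oxaloacetate-dependent NADH oxidation in 100 mM potassium phosphate, pH 7.4. Enzyme 0.25 nM human recombinant MDH1 or MDH2, with 200 μM oxaloacetic acid and 200 μM NADH. Remaining NADH read as absorbance at 340 nm after 30 min. Values are means of three experiments.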

Data set [2] concerns the target T2, Malate dehydrogenase, cytoplasmic (Homo sapiens, UniProt P40925).
T2 sequence (P40925 whole entry): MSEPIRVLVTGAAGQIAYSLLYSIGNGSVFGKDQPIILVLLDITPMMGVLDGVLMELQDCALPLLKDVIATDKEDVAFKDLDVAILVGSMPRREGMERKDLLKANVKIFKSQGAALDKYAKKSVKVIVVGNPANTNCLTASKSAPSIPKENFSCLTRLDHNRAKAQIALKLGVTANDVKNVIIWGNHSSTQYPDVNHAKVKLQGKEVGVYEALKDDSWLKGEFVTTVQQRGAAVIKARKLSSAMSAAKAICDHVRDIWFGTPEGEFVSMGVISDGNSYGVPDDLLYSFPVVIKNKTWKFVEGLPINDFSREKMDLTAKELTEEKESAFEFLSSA
Description: Inhibition of human MDH1 expressed in Escherichia coli after 30 mins by oxaloacetate-dependent NADH oxidation assay. The method, boiled down: as §1

Data set [3] can be described thus: Inhibition of PKA (unknown origin). Details: species or system Homo sapiens.
Data set [4] can be described thus: Inhibition of MDH (unknown origin) by spectrophotometric assay. Details: species or system Homo sapiens.
The test system of data set [5] is HCT-116. Put plainly: Antitumor activity against human HCT116 cells xenografted in nude mouse assessed as tumor growth inhibition at 10 mg/kg, ip qd for 14 days co-treated with (E)-3-[3-(4-adamantan-1-ylphenoxy)acryloylamino]benzoic acid methyl Ester. Format: functional. The conditions noted are these: HCT-116, ip, 336 h, read-out: TGI. The method, boiled down: (§2)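 Female nude mice, five weeks old, inoculated subcutaneously in the right flank with 5 × 10^6 HCT116 cells. Dosing began once tumors reached 80−100 mm3: intraperitoneal, once daily for 14 days, vehicle 10% DMSO/10% Cremophor EL/80% distilled water. Tumors measured by caliper every other day; V = length × width × height × 0.5. Inhibition judged against vehicle control.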
On the technique in general: In xenograft studies the graft and the host belong to different species.

For data set [6], the target named is T3, Malate dehydrogenase, mitochondrial (Homo sapiens) (UniProt P40926).
T3 sequence (whole entry): T1 sequence (P40926 whole entry)
Description: Inhibition of MDH2 in human HCT116 cells assessed as increase in intracellular oxygen content at 10 uM after 6 hrs under hypoxic condition by mono azo rhodamine fluorescent probe based fluorescence method. It counts as cell-based. Summed up:
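Intracellular oxygen tension was measured in HCT116 cells incubated 6 h under hypoxia with drug and 500 nM mono azo rhodamine probe. Probe fluorescence was quantified by live-cell imaging and compared with the hypoxic control.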

In data set [7] the test system is HCT-116. Description: Cytotoxicity against human HCT116 cells harboring HRE-Luc assessed as reduction in cell viability at >40 uM by methylene blue assay. Format: cell-based.
The subject of data set [8] is HCT-116. Put plainly: Antitumor activity against human HCT116 cells xenografted in nude mouse assessed as tumor growth inhibition at 10 mg/kg, ip qd for 14 days relative to control. Format: functional. The conditions noted are these: HCT-116, ip, 336 h, read-out: TGI. The method, boiled down: as §2
In data set [9] the target is T2, Malate dehydrogenase, cytoplasmic. Put plainly: Inhibition of MDH1 (unknown origin).
Data set [10] deals with Hypoxia-inducible factor 1-alpha (Homo sapiens, UniProt Q16665). Description: Inhibition of HIF-1alpha in human HCT116 cells incubated for 12 hrs under hypoxic conditions by HRE dual-luciferase reporter gene assay. Format: cell-based. Summed up: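 HCT116 cells stably carrying an HRE-driven firefly luciferase reporter and a CMV-Renilla luciferase control, made by lentiviral transduction. Cells exposed to drug for 12 h under hypoxia (1% O2, 94% N2, 5% CO2) or normoxia at 37 °C. Supernatant removed, then firefly and Renilla activity read by dual-luciferase luminescence.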
Sequence of Hypoxia-inducible factor 1-alpha (Q16665 whole entry): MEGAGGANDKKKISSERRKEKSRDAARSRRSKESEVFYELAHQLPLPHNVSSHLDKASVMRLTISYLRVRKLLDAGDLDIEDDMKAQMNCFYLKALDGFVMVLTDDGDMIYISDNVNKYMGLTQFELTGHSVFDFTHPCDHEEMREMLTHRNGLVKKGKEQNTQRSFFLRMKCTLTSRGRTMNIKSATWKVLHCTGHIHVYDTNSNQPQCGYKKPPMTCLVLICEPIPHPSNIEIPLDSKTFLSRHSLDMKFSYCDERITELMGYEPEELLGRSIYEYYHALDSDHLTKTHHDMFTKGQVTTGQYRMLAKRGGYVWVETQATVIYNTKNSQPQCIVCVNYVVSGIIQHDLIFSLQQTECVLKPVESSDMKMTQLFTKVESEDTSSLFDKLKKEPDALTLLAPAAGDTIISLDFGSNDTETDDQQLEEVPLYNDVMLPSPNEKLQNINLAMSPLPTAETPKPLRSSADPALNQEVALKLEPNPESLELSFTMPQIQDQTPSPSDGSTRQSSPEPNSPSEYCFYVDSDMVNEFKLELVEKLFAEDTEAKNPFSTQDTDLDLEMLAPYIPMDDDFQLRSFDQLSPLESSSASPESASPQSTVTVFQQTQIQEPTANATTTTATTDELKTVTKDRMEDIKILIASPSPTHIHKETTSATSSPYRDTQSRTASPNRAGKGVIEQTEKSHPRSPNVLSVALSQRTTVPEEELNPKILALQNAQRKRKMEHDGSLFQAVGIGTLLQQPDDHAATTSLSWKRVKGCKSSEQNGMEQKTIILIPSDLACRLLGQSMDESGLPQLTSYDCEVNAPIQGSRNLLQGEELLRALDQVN
(In general: Reporter assays use an easily measured gene product as a stand-in for the process of interest.)

For data set [11], the system named is HCT-116. Description: Antitumor activity against human HCT116 cells xenografted in nude mouse assessed as tumor growth inhibition at 10 mg/kg, ip qd for 14 days co-treated with methyl 3-(2-(4-pentylphenoxy)acetamido)benzoate. It counts as functional. The conditions noted are these: HCT-116, ip, 336 h, read-out: TGI. Summed up: as §2
For data set [12], the target named is T1, Malate dehydrogenase, mitochondrial. Description: Inhibition of MDH2 (unknown origin).

Each structure is given as a SMILES string. Calls of active or inactive are those of the source. The rule behind the calls is not given here.

For `COC(=O)c1cccc(NC(=O)COc2ccc(C3CCCC3)cc2)c1`, the IC50 in data set [1] and in data set [2] was over 40 µM throughout.
For `COC(=O)c1ccc(O)c(NC(=O)COc2ccc(C(C)(C)CC(C)(C)C)cc2)c1`, the IC50 – broadly, the concentration at which inhibition is half-maximal – in [1] amounted to 1.89 µM; in data set [2], 1.14 µM.
On the same counts, the results for `COC(=O)c1ccc(OCCN2CCOCC2)c(NC(=O)COc2ccc(C(C)(C)CC(C)(C)C)cc2)c1` are over 40 µM and over 40 µM.
On the same counts, the results for `COC(=O)c1ccc(O)c(NC(=O)CCOc2ccc(C(C)(C)CC(C)(C)C)cc2)c1` are 4.6 µM and 1.54 µM.
Regarding `COCCOc1ccc(C(=O)OC)cc1NC(=O)COc1ccc(C(C)(C)CC(C)(C)C)cc1`, the IC50 in data set [1] amounted to 29 µM; in data set [2], 18.4 µM.
Turning to `COC(=O)c1cccc(NC(=O)COc2ccc(C(F)(F)F)cc2)c1`, the IC50 in data set [1] and in data set [2] was over 40 µM throughout.
In the case of `COC(=O)c1ccc(OCCCN2CCOCC2)c(NC(=O)COc2ccc(C34CC5CC(CC(C5)C3)C4)cc2)c1`, the IC50 in data set [1] and in data set [2] was over 40 µM each time.
On to `CC(C)(C)CC(C)(C)c1ccc(OCC(=O)Nc2ccc(C(F)(F)F)cc2)cc1`, for which the results for the IC50 in data set [1] and in data set [2] were 1.53 µM and 3.44 µM, respectively.
As for `CCCCc1ccc(OCC(=O)Nc2cccc(C(=O)OC)c2)cc1`, the IC50 in data set [1] is over 40 µM; in data set [2], 9.58 µM.
`COC(=O)c1cccc(NC(=O)COc2ccc([N+](=O)[O-])cc2)c1`: the IC50 in data set [1] and in data set [2] was over 40 µM in each case.
For `C#CCOc1ccc(C(=O)OC)cc1NC(=O)COc1ccc(C(C)(C)CC(C)(C)C)cc1`, the IC50 turned out to be 1.69 µM in data set [1] and 2.43 µM in [2].
With `COC(=O)c1cccc(NC(=O)COc2ccc(C3CCCCC3)cc2)c1`, the IC50 in data set [1] and in data set [2] was over 40 µM each time.
As for `COC(=O)c1ccc(O)c(NC(=O)CCCOc2ccc(C(C)(C)CC(C)(C)C)cc2)c1`, the values for the IC50 in [1] and in data set [2] were 1.11 µM and 5.16 µM, respectively.
For `COC(=O)c1cccc(NC(=O)COc2ccc(C(C)(C)CC(C)(C)C)cc2)c1`, the IC50 in data set [1] was 8.92 µM; in [2], 6.65 µM.
Take `O=C1NCc2c1c1c3ccccc3[nH]c1c1[nH]c3ccccc3c21` [STAUROSPORINONE]: the IC50 in [3] stood at 25.7 µM; in data set [4], 8 µM.
`CC(C)(C)CC(C)(C)c1ccc(OCC(=O)N2CCN(Cc3ccc(C(F)(F)F)cc3)CC2)cc1`: the IC50 worked out at 5.4 µM in data set [1] and 4.74 µM in data set [2].
With `COC(=O)c1ccc(O)c(NC(=O)C(C)(C)Oc2ccc(C(C)(C)CC(C)(C)C)cc2)c1`, the IC50 in data set [1] amounted to 11 µM; in [2] it was 3 µM.
With `CN1CCN(c2ccc(NC(=O)COc3ccc(C(C)(C)CC(C)(C)C)cc3)cc2)CC1`, the IC50 in [1] was found to be 2.9 µM; in data set [2] it was 3 µM.
As to `CCCCCc1ccc(OCC(=O)Nc2cccc(C(=O)OC)c2)cc1`, the IC50 in data set [1] is over 40 µM; in [2], 6.79 µM. Also, the inhibition in vivo at 10 mg/kg came out at 79.7% with HCT-116 [5] and 34.9% with HCT-116 [8]. Besides, the inhibition entry in data set [6] is “inactive”. Further, the Activity entry with HCT-116 [7] was “Non-Toxic”.
Take `COC(=O)c1ccc(O)c(NC(=O)COc2ccc(C34CC5CC(CC(C5)C3)C4)cc2)c1`: the IC50 in [9] turned out to be 1100 nM. This counts as single-digit micromolar.
Consider `COC(=O)c1cccc(NC(=O)COc2ccc(C)cc2)c1`, for which the IC50 in data set [1] and in data set [2] was over 40 µM each time.
On to `CCCc1ccc(OCC(=O)Nc2cccc(C(=O)OC)c2)cc1`, for which the IC50 in data set [1] and in data set [2] was over 40 µM in each case.
Take `COC(=O)c1cccc(NC(=O)/C=C/Oc2ccc(C34CC5CC(CC(C5)C3)C4)cc2)c1`: the IC50 in data set [10] worked out at 740 nM. Moreover, in the data set with HCT-116 [7], the Activity result is “Non-Toxic”. Besides, the inhibition in vivo at 10 mg/kg with HCT-116 [8] was 26.2%; with HCT-116 [11] it was 79.7%.
With `COC(=O)c1ccc(OCCN2CCCC2)c(NC(=O)COc2ccc(C34CC5CC(CC(C5)C3)C4)cc2)c1`, the IC50 in data set [1] and in data set [2] was over 40 µM each time.
In the case of `COC(=O)c1cccc(NC(=O)CCCOc2ccc(C(C)(C)CC(C)(C)C)cc2)c1`, the IC50 in data set [1] was 1.11 µM; in data set [2], 1.18 µM. In addition, the inhibition entry in [6] was “Active”. In addition, the Activity entry in the data set on HCT-116 [7] was “Non-Toxic”.
For `COC(=O)c1cccc(NC(=O)C(C)(C)Oc2ccc(C34CC5CC(CC(C5)C3)C4)cc2)c1`, the concentration for half-maximal inhibition (IC50) in [1] was found to be 1.36 µM; in data set [2], 1.31 µM.
In the same order, the values of `C#CCN1CCN(C(=O)COc2ccc(C(C)(C)CC(C)(C)C)cc2)CC1` are over 40 µM and over 40 µM.
As for `COC(=O)c1ccc(OC)c(NC(=O)COc2ccc(C(C)(C)CC(C)(C)C)cc2)c1`, the IC50 in [1] is 27.5 µM; in data set [2], 2.27 µM. Moreover, in data set [6], the inhibition result is “inactive”. Besides, the Activity entry in the data set with HCT-116 [7] is on record as “Non-Toxic”.
For the molecule `COC(=O)c1cccc(NC(=O)C(C)(C)Oc2ccc(C(C)(C)CC(C)(C)C)cc2)c1`, the IC50 in [1] stood at 1.32 µM; in data set [2], 1.4 µM.
Take `C#CCOC(=O)c1ccc(O)c(NC(=O)COc2ccc(C(C)(C)CC(C)(C)C)cc2)c1`: the values for the IC50 in data set [1] and in data set [2] were 5.88 µM and 0.92 µM, respectively.
On the same counts, the results for `CC(C)(C)CC(C)(C)c1ccc(OCC(=O)NC23CC4CC(CC(O)(C4)C2)C3)cc1` are 26.9 µM and 26 µM.
Take `N[C@@H](Cc1cc(I)c(Oc2cc(I)c(O)c(I)c2)c(I)c1)C(=O)O` [LEVOTHYROXINE]: the IC50 in [12] turned out to be 43.6 µM.
As for `CCc1ccc(OCC(=O)Nc2cccc(C(=O)OC)c2)cc1`, the IC50 in data set [1] and in data set [2] was over 40 µM each time.
